Screens deposited in PubChem by The Scripps Research Institute Molecular Screening Center.
A selection: hits, their analogues and other compounds. The true share with any hit is near 3.4%.
TAAR1 agonist: human TAAR1 agonists, primary screen, Fluo-8 calcium fluorescence, CHO RD-HGA16 cells | Trace amine-associated receptor 1 (Homo sapiens), Q96RJ0 | activation, % at 3 µM | vehicle wells 0%, saturating PEA agonist 100% | hit rate 0.99% among 360,000;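 active means activation above the mean activation of all test compounds in the run plus 3 SD, cut at about 38% in these data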
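System: CHO-derived RD-HGA16 cells with stable Gα16 and human TAAR1. Times: 17-24 h plating, Fluo-8 75 min 37 °C, 30 min RT. Measured by: calcium-sensitive Fluo-8 signal, excitation 470-495, emission 515-575 nm. Read-out basis: % activation relative to PEA EC100 response. Control set: DMSO and PEA EC100. Repeats: no replicates (n 1).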
CHRM1 agonist: human M1 muscarinic receptor agonists, primary screen, Fluo-8 calcium fluorescence, CHO-K1 cells, HTS | Muscarinic acetylcholine receptor M1 (Homo sapiens), P11229 | activation, % at 3 µM | CHO-K1 hM1, agonist mode; 0% DMSO, 100% acetylcholine EC100 | hit rate 0.33% among 360,000 | AID 588814, 2011;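 active means activation above the run's mean compound activation plus 3 SD, cut at about 16% in these data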;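 further: peak over basal fluorescence ratio within a 140 s kinetic read after compound addition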
Target sequence (P11229 whole entry, looked up): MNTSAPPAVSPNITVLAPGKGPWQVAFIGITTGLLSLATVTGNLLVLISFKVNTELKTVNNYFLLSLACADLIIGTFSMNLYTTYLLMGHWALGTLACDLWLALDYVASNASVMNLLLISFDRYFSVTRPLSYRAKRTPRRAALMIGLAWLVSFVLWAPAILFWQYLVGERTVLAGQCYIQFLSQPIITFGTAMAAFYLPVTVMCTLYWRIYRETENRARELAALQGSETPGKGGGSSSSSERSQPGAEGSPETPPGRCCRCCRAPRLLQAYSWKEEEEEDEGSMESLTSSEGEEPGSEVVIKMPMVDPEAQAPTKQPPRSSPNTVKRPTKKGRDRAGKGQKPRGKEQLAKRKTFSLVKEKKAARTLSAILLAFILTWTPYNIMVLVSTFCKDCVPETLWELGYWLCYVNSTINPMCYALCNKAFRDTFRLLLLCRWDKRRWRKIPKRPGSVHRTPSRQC
M1 antag: human M1 muscarinic receptor antagonists, primary screen, CHO-K1 cells, Fluo-8 calcium fluorescence, 1536-well | Muscarinic acetylcholine receptor M1 (Homo sapiens), P11229 | CHO-K1 hM1, ACh EC80 antagonist | inhibition, % at 3 µM | hit rate 1.3% among 360,000;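 active means percent inhibition above its own plate's cutoff, namely the mean of that plate's compound wells plus 3 SD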;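 further: peak over basal fluorescence ratio during 140 s after agonist addition; 0% = ACh EC80 plus DMSO and 100% = DMSO alone without agonist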
M1 PAM: human M1 muscarinic receptor positive allosteric modulators, primary screen, CHO-K1 cells, Fluo-8 calcium fluorescence, 1536-well; Muscarinic acetylcholine receptor M1 (Homo sapiens), P11229; CHO-K1 hM1, ACh EC20; 0% = ACh EC20, 100% = maximal ACh; hit rate 0.088% among 360,000; activation, % at 3 µM; in the data active means activation above about 19%, passing the limit was not always enough
TAAR1 antag: human TAAR1 antagonists, primary screen, Fluo-8 calcium fluorescence, CHO RD-HGA16 cells. inhibition, % at 3 µM. AID 624466, 2012. hit rate 1.5% among 360,000. antagonist;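 active means inhibition above a per-plate cutoff, the mean inhibition of test compounds on that plate plus 3 SD, cut at about 49% in these data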;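 further: 0% = DMSO plus EC80 beta-PEA response and 100% = DMSO alone without agonist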
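Material: CHO RD-HGA16 cells bearing hTAAR1; compound dosing: one-point dosing, 3 µM nominal final; schedule: dye loading 75 min at 37 °C, then 30 min room temperature; measured by: calcium fluorescence with Fluo-8; control set: vehicle and agonist controls; replication: n of 1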
The depositor's hits bear a star; . = no result given.

SMILES	TAAR1 agonist	CHRM1 agonist	M1 antag	M1 PAM	TAAR1 antag
C=CCN=C1NC(c2ccc(C(F)(F)F)cc2)C(C(=O)OC)=C(C)N1Cc1ccccc1C(F)(F)F (stereo unspecified)	6.0	.	.	.	11.9
Cc1ccccc1Cn1cc(NC(=O)c2noc3c2CC(C(C)(C)C)CC3)cn1 (stereo unspecified)	38.6*	-0.7	12.7	-3.7	62.8*
CCCCN(C)c1c(C)nc2ccc(C(=O)NCCOc3ccc(OC)cc3)cn12	.	-0.7	38.7*	-20.0	.
CC(=O)Nc1ccc(NC(=O)Nc2ccc3c(c2)N(C)C(=O)CS3)cc1	2.0	-1.9	7.2	-5.0	11.0
CC1(C(=O)N2CCCCC2)CCN1C(=O)c1ccccc1CCc1ccccc1 (stereo unspecified)	2.2	-1.2	-4.9	3.8	11.0
CCOC(=O)[C@]12CCCC=C1N(CCC1=CCCCC1)C(=O)[C@H](CC(=O)NCc1cccc3ccccc13)C2	2.8	.	.	.	-12.6
CCN(CC)S(=O)(=O)c1ccc2oc(SCC(=O)NC3CC3)nc2c1	0.8	-1.9	-12.5	8.4	4.2
CCCn1cnnc1CNC(=O)[C@H]1O[C@@H](n2ccc(=O)[nH]c2=O)[C@H](O)[C@@H]1O	2.6	-1.0	7.1	-6.5	-13.5
Clc1ccc(C[n+]2cc(-c3ccccc3)n3c2CCCCC3)c(Cl)c1	1.1	-6.7	12.3	-5.8	5.6
O=C(NCC(O)c1nc2ccccc2[nH]1)c1cc([N+](=O)[O-])ccc1F (stereo unspecified)	5.0	4.4	-23.0	3.5	-8.2
O=C(Nc1ccccc1-c1ccccc1)NC1CC2CCCC(C1)N2Cc1ccc(F)cc1 (stereo unspecified)	4.9	-14.5	97.5*	-34.7	6.3
CN(CC(=O)Nc1ccc(Cl)c(C(F)(F)F)c1)CC(=O)NC1CCCCC1	.	6.5	26.1*	-5.5	.
CC(C)(C)CC(C)(C)NCC(O)COc1c(F)cc(Br)cc1F (stereo unspecified)	46.7*	3.4	26.6	-20.2	4.5
O=C(CSc1nnnn1C1CCCCC1)Nc1ccccc1F	-0.9	0.2	-7.0	10.8	13.3
Cc1cc(N2CCN(S(C)(=O)=O)C[C@H]2C)ccc1N1CCN(Cc2ccccc2)[C@H](C)C1	3.5	.	.	.	-10.0
O=C(CN1CCCCC1)N1c2ccccc2Oc2ccccc21	0.7	-5.0	74.7*	-21.6	-6.3
CCOC(=O)[C@]12CCCC=C1N(CCC1=CCCCC1)C(=O)[C@H](CC(=O)N1CCN(C(=O)C3CC3)CC1)C2	-2.6	.	.	.	-23.8
COC(=O)c1cc2c(c3c4ccccc4n(S(=O)(=O)c4cccc(C)c4)c13)C(=O)N(Cc1ccccc1OC)C2	-1.1	.	.	.	2.6
CC(=O)c1cccc(NC(=O)C(C)OC(=O)c2cccc(S(=O)(=O)N3CCN(C)CC3)c2)c1 (stereo unspecified)	5.3	67.6*	70.8*	-24.4	-17.0
CCC(=O)Nc1ccc(S(=O)(=O)NC[C@H]2O[C@@H](n3cnc4c(=O)[nH]c(N)nc43)[C@H](O)[C@@H]2O)cc1	0.4	4.0	-22.7	8.3	-11.5
O=c1c2ccccc2nc(COc2ccccc2)n1/N=C/c1cn[nH]c1-c1ccccc1	8.7	-3.6	28.4*	-10.3	55.1*
COc1ccc(CN2CCNC(=O)C2CC(=O)NC2CCC2)c(OC)c1 (stereo unspecified)	0.3	-2.0	-12.6	14.8	-7.2
CCOC(=O)c1c(NC(=O)CSc2nnc(-c3ccccc3C)n2C)sc(C(C)=O)c1C	8.4	-3.6	46.4*	-18.6	9.7
Cc1noc(C)c1S(=O)(=O)Nc1ccc(C(=O)N2CCN(c3ccc(Cl)cc3)CC2)cc1	8.7	5.6	18.4*	-13.4	29.7
CN=c1scc(C)n1/N=C/c1cc(Br)c(O)c(OC)c1	-1.3	-4.6	-9.0	5.4	-12.4
SMILES	TAAR1 agonist	CHRM1 agonist	M1 antag	M1 PAM	TAAR1 antag
COC(=O)C1CCN(C(=O)c2ccc(OC3CCN(Cc4ccccn4)CC3)cc2)CC1	1.1	-7.7	3.7	1.1	22.3
CC1CCC(CN2C(Nc3ccccc3)=NC[C@@H]2Cc2ccccc2)CC1 (stereo partly specified)	44.3*	-8.7	20.8	-17.0	14.6
Cc1ccc2c(c1)nnn2C1CCN(CC(=O)N(c2ccccc2)c2ccccc2)CC1	0.3	-8.0	33.5*	-21.8	-26.9
CC(=O)NCCc1nc2ccccc2n1CCCCOc1ccccc1	2.1	-5.4	-17.9	8.7	0.3
CCCCn1c(N)c(N(CCOC)C(=O)c2ccc3c(c2)C(=O)N(c2ccccc2C)C3=O)c(=O)[nH]c1=O	-0.2	-2.4	33.0*	-0.7	-5.2
COC(=O)c1ccc(C(=O)N2CCCC(N3CCN(c4ccc(F)cc4)CC3)C2)nc1 (stereo unspecified)	-1.2	-5.2	-8.2	3.5	-13.7
S=C(Nc1ccc(Oc2ccccc2)cc1)NC1CCCCC1	11.8	1.2	-8.3	-13.2	4.9
CNc1snc(C)c1C(=O)OCC(=O)c1ccc(Cl)cc1	4.6	-1.0	34.6*	-14.7	17.1
C/C(=C\c1ccccc1)C(=O)Nc1ccc(Cl)cn1	-1.9	-8.7	31.4*	-8.7	2.9
CCN(CC)C(=O)Oc1ccc(Cl)c2cccnc12	-2.0	-2.9	2.0	3.6	-17.8
O=S(=O)(c1cccs1)N1CCN(CCOc2ccc(Cl)cc2)CC1	1.3	-3.4	13.1	-10.9	39.1
Cc1cc(NC(=O)CCCn2nc([N+](=O)[O-])c(Br)c2C)no1	0.9	-3.9	5.8	-1.0	-2.9
CC(C)(C)c1ccc(C(=O)N2CCC2(C)C(=O)Nc2cccc3ncccc23)cc1 (stereo unspecified)	3.7	-3.2	-7.6	3.8	-8.1
COc1cccc(CC2(CO)CCN(CC3=CC[C@H]4C[C@@H]3C4(C)C)CC2)c1	2.3	-6.1	36.3*	-23.5	-2.1
CCCOC(=O)C1NC(=O)N2C(C(=O)OCCC)C(C)(C)S[C@H]12 (stereo partly specified)	8.0	-2.0	-0.5	4.8	4.0
CCNc1nc(CN2CCCCC2)nc2scc(-c3ccccc3)c12	0.9	-11.1	64.6*	-30.2	8.8
CCCN1CCCCC(NC(=O)c2ccccc2C)C1=O (stereo unspecified)	0.6	.	.	.	-8.5
Cc1cccc2c1N(CCOc1ccccc1Cl)C(=O)C2=O	0.1	23.6*	-16.0	-1.3	5.9
CC(=O)SCC[N+](C)(C)C	0.0	69.8*	24.0	-29.2	-14.2
CC(=O)c1ccc(Nc2nc(C(N)Cc3ccc(Cl)cc3)cs2)cc1 (stereo unspecified)	49.7*	9.4	-0.9	2.3	6.9
Cn1nc(CC(=O)Nc2ncc(Br)s2)c2ccccc2c1=O	44.2*	9.8	6.9	-7.7	29.0
